Test results from ChEMBL document CHEMBL1143781, “Synthesis, in vitro antibacterial and antifungal evaluations of 2-amino-4-(1-naphthyl)-6-arylpyrimidines” (2007).
Values after ≈ are worked out from the molar mass of the structure shown.

Key:
Format in all cases: functional
Microsporum = test: Antifungal activity against Microsporum gypseum after 7 days; details: 168 h
Procedure, shortened: (§1)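 Fungal strains were taken from Sabouraud medium into nutrient broth and grown 3–5 days at 25 °C. They were vortexed 4–5 min with sterile beads, and the suspensions were adjusted to absorbance 0.5 at 500 nm. Eight serial dilutions were made in microplates, and all wells except the positive control received standardized inoculum. MIC was the lowest concentration giving no visible growth.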

Staphylococcus aureus = test: Antibacterial activity against Staphylococcus aureus after 24 hrs by micro-broth dilution technique
Procedure, shortened: (§2)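 Mueller-Hinton broth microdilution. Test compounds were serially diluted two-fold in DMSO. The inoculum was grown in broth overnight at 37 °C, then diluted to a final 10⁵ cfu/ml in the tray. Trays were covered and incubated at 37 °C for about 24 h. MIC was the lowest concentration inhibiting visible growth.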

Pseudomonas aeruginosa = test: Antibacterial activity against Pseudomonas aeruginosa after 24 hrs by micro-broth dilution technique; procedure, shortened: as §2
Trichophyton tonsurans = test: Antifungal activity against Trichophyton tonsurans after 7 days; details: 168 h; procedure, shortened: as §1
Escherichia coli = test: Antibacterial activity against Escherichia coli after 24 hrs by micro-broth dilution technique; procedure, shortened: as §2
Klebsiella pneumoniae = test: Antibacterial activity against Klebsiella pneumoniae after 24 hrs by micro-broth dilution technique; procedure, shortened: as §2

| MIC (Microsporum) [mg/L] | MIC (Staphylococcus aureus) [mg/L] | MIC (Pseudomonas aeruginosa) [mg/L] | MIC (Trichophyton tonsurans) [mg/L] | MIC (Escherichia coli) [mg/L] | MIC (Klebsiella pneumoniae) [mg/L] | SMILES |
| --- | --- | --- | --- | --- | --- | --- |
| 25 (≈ 75.3 µM) | 40 (≈ 121 µM) | 6.4 (≈ 19.3 µM) | 25 (≈ 75.3 µM) | > 60 | 5.38 (≈ 16.2 µM) | Nc1nc(-c2ccccc2Cl)cc(-c2cccc3ccccc23)n1 |
| 0.2 (≈ 0.481 µM) |  |  | 0.2 (≈ 0.481 µM) |  |  | Clc1ccc(COC(Cn2ccnc2)c2ccc(Cl)cc2Cl)c(Cl)c1 (stereo not given) [MICONAZOLE] |
| 25 (≈ 76.4 µM) | > 60 | 10.2 (≈ 31.2 µM) | 25 (≈ 76.4 µM) | > 60 | 9.31 (≈ 28.4 µM) | COc1ccc(-c2cc(-c3cccc4ccccc34)nc(N)n2)cc1 |
| 5.9 (≈ 18.7 µM) | 7.3 (≈ 23.1 µM) | 5.45 (≈ 17.3 µM) | 2.2 (≈ 6.98 µM) | 8.1 (≈ 25.7 µM) | 2.55 (≈ 8.09 µM) | Nc1nc(-c2ccc(F)cc2)cc(-c2cccc3ccccc23)n1 |
| 25 (≈ 75.3 µM) | 39 (≈ 118 µM) | 7.42 (≈ 22.4 µM) | 25 (≈ 75.3 µM) | 41 (≈ 124 µM) | 6.38 (≈ 19.2 µM) | Nc1nc(-c2cccc(Cl)c2)cc(-c2cccc3ccccc23)n1 |
| 25 (≈ 73 µM) | 25.6 (≈ 74.9 µM) | 11.9 (≈ 34.8 µM) | 25 (≈ 73 µM) | 16.6 (≈ 48.6 µM) | 15.3 (≈ 44.8 µM) | Nc1nc(-c2ccc([N+](=O)[O-])cc2)cc(-c2cccc3ccccc23)n1 |
| 25 (≈ 84.1 µM) | > 60 | 6.59 (≈ 22.2 µM) | 25 (≈ 84.1 µM) | 42 (≈ 141 µM) | 5.5 (≈ 18.5 µM) | Nc1nc(-c2ccccc2)cc(-c2cccc3ccccc23)n1 |
| 25 (≈ 73 µM) | 29.1 (≈ 85 µM) | 18.2 (≈ 53.2 µM) | 25 (≈ 73 µM) | 19.5 (≈ 57 µM) | 14.3 (≈ 41.7 µM) | Nc1nc(-c2cccc([N+](=O)[O-])c2)cc(-c2cccc3ccccc23)n1 |
| 25 (≈ 76.4 µM) | > 60 | 9.18 (≈ 28 µM) | 25 (≈ 76.4 µM) | 36 (≈ 110 µM) | 8.22 (≈ 25.1 µM) | COc1ccccc1-c1cc(-c2cccc3ccccc23)nc(N)n1 |
| 5.55 (≈ 16.7 µM) | 12.3 (≈ 37.1 µM) | 21.9 (≈ 66 µM) | 2.8 (≈ 8.44 µM) | 13.5 (≈ 40.7 µM) | 19.8 (≈ 59.7 µM) | Nc1nc(-c2ccc(Cl)cc2)cc(-c2cccc3ccccc23)n1 |

| SMILES | MIC (Microsporum) [mg/L] | MIC (Staphylococcus aureus) [mg/L] | MIC (Pseudomonas aeruginosa) [mg/L] | MIC (Trichophyton tonsurans) [mg/L] | MIC (Escherichia coli) [mg/L] | MIC (Klebsiella pneumoniae) [mg/L] |
| --- | --- | --- | --- | --- | --- | --- |
| CC1(C)S[C@@H]2[C@H](NC(=O)[C@H](N)c3ccccc3)C(=O)N2[C@H]1C(=O)O [AMPICILLIN] |  | 1 (≈ 2.86 µM) | 1.8 (≈ 5.15 µM) |  | 1.65 (≈ 4.72 µM) | 1.8 (≈ 5.15 µM) |
